Series [1] deals with Leishmania donovani. In words: Antileishmanial activity against amastigote stage of Leishmania donovani MHOM/IN/80/Dd8 harboring luciferase gene infected in mouse J774 cells assessed as parasite growth inhibition by Giemsa staining based analysis. It is filed as functional, organism-based. The following applies: time 12-72 hrs, TDE = time-dependent effect. In a few lines:
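J774 macrophages are infected for 24 h with stationary-phase luciferase-transfected Dd8 promastigotes at a 1:8 ratio in chamber slides. After compound treatment, cells are fixed and Giemsa-stained, and intracellular amastigotes are counted by microscopy.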

Series [2] deals with Splenocyte. In words: Immunomodulatory activity in BALB/c mouse infected with Leishmania donovani amastigotes assessed as decrease in IL-10 level in splenocytes supernatants at 50 mg/kg, ip for 5 days. It is filed as functional, organism-based. The following applies: time 5.0 day.
The subject of series [3] is Leishmania donovani. In words: Antileishmanial activity against amastigote stage of Leishmania donovani MHOM/IN/80/Dd8 harboring luciferase gene infected in mouse J774 cells assessed as parasite killing incubated for 72 hrs by Steady-Glo reagent based luciferase assay. It is filed as functional, organism-based. The note with it: dose 3.12-50 µM. In a few lines:
(§1)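 J774 murine macrophages, 4 × 10⁴ cells/well in RPMI with 10% FBS for 24 h, are infected for 24 h at 37 °C, 5% CO₂ with stationary-phase luciferase-transfected L. donovani Dd8 promastigotes at a 1:8 macrophage:parasite ratio. Compounds are dissolved in DMSO. Luminescence is read after Steady-Glo is added in PBS. IC₅₀ is taken from a four-parameter Hill nonlinear regression. Miltefosine is the reference.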

A short description of series [4]: Cytotoxicity against mouse J774 cells assessed as reduction in cell viability incubated for 72 hrs by MTT assay. It is filed as cell-based. The procedure, abridged: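 J774 macrophages seeded at 1 × 10^5 cells/well overnight, then exposed to graded concentrations (7.81–500 µM) for 72 h at 37 °C, 5% CO2. MTT (5 mg/mL) added for 2 h, formazan solubilized in DMSO and read at 570 nm. CC50 taken as 50% viability loss relative to untreated cells.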
In general terms: Formazan colour is commonly taken as a measure of viable cells.

Series [5] has as its system Leishmania donovani. In words: Antileishmanial activity against amastigote stage of Leishmania donovani MHOM/IN/80/Dd8 harboring luciferase gene infected in mouse J774 cells assessed as parasite growth inhibition at 25 uM incubated for 72 hrs by Steady-Glo reagent based luciferase assay. It counts as functional. The following applies: MHOM/IN/80/Dd8, J774. In a few lines:
as §1

The subject of series [6] is Leishmania donovani. Description: Induction of apoptosis in Leishmania donovani MHOM/IN/80/Dd8 promastigotes assessed as late apoptotic cells at 50 uM measured after 24 hrs by Alexa fluor488-AnnexinV/PI staining based FACSCalibur flow cytometry analysis (reference value: 0.7%). It is filed as functional.
In series [7] the test system is Leishmania donovani. Description: Induction of mitochondrial membrane potential dysfunction in Leishmania donovani MHOM/IN/80/Dd8 promastigotes assessed as cells with mitochondrial depolarization at 50 uM incubated for 24 hrs by JC1 staining based flow cytometry (reference value: 3.63%). It counts as functional. In a few lines: (§2)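 Promastigotes (1 × 10^6 cells/mL) exposed to 50 µM for 24–72 h, or to IC50 for 72 h. CCCP (50 µM final) served as depolarization positive control. Cells washed, stained with JC-1 (2 µM final) 30 min at 37 °C, 5% CO2. Red-to-green fluorescence shift measured by flow cytometry.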
On the technique in general: Flow cytometry measures light scatter and fluorescence of single cells or particles in a stream.

The subject of series [8] is Leishmania donovani. In words: Induction of apoptosis in Leishmania donovani MHOM/IN/80/Dd8 promastigotes assessed as increase in cytochrome c release by measuring increase in cytochrome c level in cytosol at 50 uM incubated for 12 to 72 hrs by Western blot analysis. It is filed as functional, organism-based. The following applies: time 12-72 hrs. The procedure, abridged: (§3)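 Promastigotes treated with 50 µM for 12, 24, 48 and 72 h, then washed in PBS. Cell fractionation buffer applied 10 min on ice, cells homogenized, centrifuged 10,000 × g for 25 min at 4 °C. Cytosolic and mitochondrial fractions immunoblotted for cytochrome c. Loading controls were actin (cytosol) and COX-4 (mitochondria).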

For series [9], the system named is Leishmania donovani. Description: Induction of apoptosis in Leishmania donovani MHOM/IN/80/Dd8 promastigotes assessed as late apoptotic cells at 50 uM measured after 48 hrs by Alexa fluor488-AnnexinV/PI staining based FACSCalibur flow cytometry analysis (reference value: 0.7%). It is filed as functional.
The subject of series [10] is Leishmania donovani. In words: Antileishmanial activity against log phase of Leishmania donovani MHOM/IN/80/Dd8 promastigotes assessed as reduction in cell viability by MTT assay. It is filed as functional, organism-based. The following applies: time 12-72 hrs, TDE = time-dependent effect.
Series [11] has as its system Leishmania donovani. In words: Antileishmanial activity against amastigote stage of Leishmania donovani MHOM/IN/80/Dd8 harboring luciferase gene infected in mouse J774 cells assessed as parasite growth inhibition at 50 uM incubated for 72 hrs by Steady-Glo reagent based luciferase assay. It is filed as functional. The following applies: MHOM/IN/80/Dd8, J774. The procedure, abridged: as §1

In series [12] the test system is Splenocyte. In words: Immunomodulatory activity in BALB/c mouse infected with Leishmania donovani amastigotes assessed as decrease in TGF-beta level in splenocytes supernatants at 50 mg/kg, ip for 5 days. It counts as functional, organism-based. The following applies: time 5.0 day.
Series [13] has as its system Leishmania donovani. Description: Induction of apoptosis in Leishmania donovani MHOM/IN/80/Dd8 promastigotes assessed as increase in cytochrome c release by measuring decrease in cytochrome c level in mitochondria at 50 uM incubated for 12 to 72 hrs by Western blot analysis. It is filed as functional, organism-based. The note with it: time 12-72 hrs. The procedure, abridged: as §3
(Immunoblotting shows a protein as a band on a membrane.)

Series [14] has as its system Leishmania donovani. Description: Induction of mitochondrial membrane potential dysfunction in Leishmania donovani MHOM/IN/80/Dd8 promastigotes assessed as cells with mitochondrial depolarization at 50 uM incubated for 72 hrs by JC1 staining based flow cytometry (reference value: 3.63%). It is filed as functional.
In series [15] the test system is Leishmania donovani. In words: Induction of mitochondrial membrane potential dysfunction in Leishmania donovani MHOM/IN/80/Dd8 promastigotes assessed as cells with mitochondrial depolarization at 50 uM incubated for 48 hrs by JC1 staining based flow cytometry (reference value: 3.63%). It is filed as functional. In a few lines: as §2
In series [16] the test system is Leishmania donovani. Description: Antileishmanial activity against log phase of Leishmania donovani MHOM/IN/80/Dd8 promastigotes assessed as reduction in cell viability at 25 uM incubated for 72 hrs by MTT assay. It is filed as functional. The procedure, abridged:
(§4)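 Log-phase luciferase-transfected L. donovani Dd8 promastigotes (M199 + 10% FBS, 24 °C) treated with compounds at 25 and 50 µM in DMSO, with 0.1% DMSO vehicle control. After 72 h, MTT added 4 h. Formazan dissolved in DMSO, read at 570 nm. Percent inhibition reported as mean ± SD of at least three independent experiments in replicate.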

The test system of series [17] is Leishmania donovani. Description: Antileishmanial activity against log phase of Leishmania donovani MHOM/IN/80/Dd8 promastigotes assessed as reduction in cell viability at 50 uM incubated for 72 hrs by MTT assay. It counts as functional. In a few lines:
as §4

The subject of series [18] is Splenocyte. In words: Immunomodulatory activity in BALB/c mouse infected with Leishmania donovani amastigotes assessed as increase in IFN-gamma level in splenocytes supernatants at 50 mg/kg, ip for 5 days. It counts as functional, organism-based. The note with it: time 5.0 day.
Series [19] concerns Leishmania donovani. In words: Induction of mitochondrial membrane potential dysfunction in Leishmania donovani MHOM/IN/80/Dd8 promastigotes assessed as cells with mitochondrial depolarization at IC50 incubated for 72 hrs by JC1 staining based flow cytometry (reference value: 6.6%). It counts as functional. In a few lines:
as §2

The test system of series [20] is Leishmania donovani. In words: Antileishmanial activity against amastigote stage of Leishmania donovani MHOM/IN/80/Dd8 harboring luciferase gene infected in mouse J774 cells assessed as parasite growth inhibition incubated for 72 hrs by Steady-Glo reagent based luciferase assay. It counts as functional, organism-based. The following applies: MHOM/IN/80/Dd8, J774, 72 h. The procedure, abridged: as §1

The source made the active and inactive calls. The rule behind the calls is not given here.

The term CC50 denotes the concentration giving 50% cytotoxicity. The term inhibition denotes the change of the read-out against control, counted positive when it falls. The term IC50 denotes the concentration that inhibits the measured activity by half.

As to `N#Cc1c(N2CCN(c3ccccc3O)CC2)cc(-c2ccccc2)oc1=O`, the Activity result with Leishmania donovani [1] is “Tde”; in the series on Leishmania donovani [3] it was “Dose-Dependent Effect”; with Leishmania donovani [6], 1.2%; in the series with Leishmania donovani [7], 32.9%; with Leishmania donovani [9], 2.3%; in the series with Leishmania donovani [10], “Tde”. Moreover, the Activity with Leishmania donovani [14] is 86.9%; in the series with Leishmania donovani [15], 54.1%; with Leishmania donovani [19] it was 22.9%. Moreover, the outcome in the series on Splenocyte [2], in the series with Splenocyte [12] and in the series with Splenocyte [18] was inactive. The cytotoxic concentration (CC50) at 72 h in [4] is 351 µM. Besides, the inhibition at 25 µM in the series on Leishmania donovani [5] stood at 84.2%; in the series on Leishmania donovani [16], 82.7%. For the same molecule, the outcome in the series on Leishmania donovani [8] and in the series on Leishmania donovani [13] was Active. Further, the values for the inhibition at 50 µM in the series on Leishmania donovani [11] and in the series on Leishmania donovani [17] were 95.7% and 85.2%, respectively. The IC50 with Leishmania donovani [20] turned out to be 11.1 µM.

Values taken from ChEMBL document CHEMBL4837217, “Design, synthesis, in vitro and in vivo biological evaluation of pyranone-piperazine analogs as potent antileishmanial agents” (Eur J Med Chem, 2021).
